In ChEMBL document CHEMBL4392827, “Tryptamine derivatives disarm colistin resistance in polymyxin-resistant gram-negative bacteria” (Bioorg Med Chem, 2019):

Assays:
Klebsiella pneumoniae [1] = assay: Induction of membrane permeabilization in colistin-resistant Klebsiella pneumoniae isolate C3 at 60 uM measured after 1 hr by SYTO-9/propidium iodide staining based fluorescence assay relative to control; format: functional
In short: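 Cells were grown overnight in CAMHB at 37°C, diluted 1:10 and grown 4 h more to an OD600 of ~0.3. They were pelleted, washed with sterile water and resuspended at 1/10 volume in water containing compound. After 1 h at 37°C with shaking, cells were washed and stained with SYTO-9/propidium iodide (1:1, 3 μL/mL) for 15 min at RT. Emission was read at 530 and 645 nm (excitation 485 nm), and the green/red ratio was expressed as % of the untreated control.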

Acinetobacter baumannii [2] = assay: Potentiation of colistin-induced antimicrobial activity against colistin-resistant Acinetobacter baumannii isolate 3942 assessed as fold reduction in colistin MIC at 10 uM after 18 hrs by broth microdilution assay; format: functional
In short: (§1)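 CLSI-adapted broth microdilution. Bacteria were grown 4–6 h in cation-adjusted Mueller-Hinton broth and subcultured to 5 ×10^5 CFU/mL. The subculture was dosed with adjuvant from DMSO stock at a constant final concentration, then colistin was added and serially diluted across wells. Plates were incubated stationary at 37°C for 18 h and the MIC recorded. Fold reduction is relative to the colistin MIC without adjuvant.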

Klebsiella pneumoniae [3] = assay: Potentiation of colistin-induced antimicrobial activity against colistin-resistant Klebsiella pneumoniae isolate C3 assessed as fold reduction in colistin MIC at 40 uM after 18 hrs by broth microdilution assay; format: functional; in short: as §1
Acinetobacter baumannii [4] = assay: Potentiation of colistin-induced antimicrobial activity against Acinetobacter baumannii ATCC 17978 assessed as fold reduction in colistin MIC at 60 uM after 18 hrs by broth microdilution assay; format: functional
In short: (§2)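 Bacteria grown 4–6 h in cation-adjusted Mueller-Hinton broth and diluted to 5 ×10^5 CFU/mL. Adjuvant from DMSO stock held at fixed 60 μM while colistin is twofold serially diluted in the same adjuvant-dosed broth. Plates sealed and kept stationary at 37°C for 18 h. Colistin MIC read and fold reduction taken relative to colistin alone.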

[5] = Hemolytic activity in sheep erythrocytes assessed as hemolysis at 100 uM incubated for 1 hr under shaking condition by UV-spectrophotometry; format: ADME, cell-based, Ovis aries, Erythrocyte; details: read-out: Activity
In short: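 Washed sheep erythrocytes (defibrinated blood spun, resuspended in PBS three times) diluted 10-fold in PBS containing compound from DMSO stock. DMSO negative control (0% lysis), 1% Triton X100 positive control (100% lysis). 1 h at 37°C with shaking, then spun 10 min at 10,000 rpm and supernatant diluted 1:40 in distilled water.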

Acinetobacter baumannii [6] = assay: Potentiation of colistin-induced antimicrobial activity against colistin-resistant Acinetobacter baumannii isolate 3942 assessed as fold reduction in colistin MIC at 40 uM after 18 hrs by broth microdilution assay; format: functional; in short: as §1
Acinetobacter baumannii [7] = assay: Potentiation of colistin-induced antimicrobial activity against colistin-resistant Acinetobacter baumannii isolate 4112 assessed as fold reduction in colistin MIC at 60 uM after 18 hrs by broth microdilution assay; format: functional
In short: (§3)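 Checkerboard-style resensitization following adapted CLSI broth microdilution. Bacteria were grown 4–6 h in CAMHB and subcultured to 5×10^5 CFU/mL. Adjuvant was added from DMSO stock and held constant while colistin was serially diluted in the dosed subculture. Plates were incubated stationary at 37°C for 18 h, then MICs were read. Fold reduction was taken relative to the colistin MIC without adjuvant.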

Acinetobacter baumannii [8] = assay: Potentiation of colistin-induced antimicrobial activity against colistin-resistant Acinetobacter baumannii ATCC 17978 expressing mcr1 gene assessed as fold reduction in colistin MIC at 60 uM after 18 hrs by broth microdilution assay; format: functional; in short: as §3
Acinetobacter baumannii [9] = assay: Potentiation of colistin-induced antimicrobial activity against colistin-resistant Acinetobacter baumannii isolate 3942 assessed as fold reduction in colistin MIC at 30 uM incubated for 2 to 24 hrs under shaking condition in presence of 0.001% triton X-100 by broth microdilution assay; format: functional
Acinetobacter baumannii [10] = assay: Potentiation of colistin-induced antimicrobial activity against colistin-resistant Acinetobacter baumannii isolate 3942 assessed as fold reduction in colistin MIC at 60 uM incubated for 2 to 24 hrs under shaking condition in presence of 0.001% triton X-100 by broth microdilution assay; format: functional
Acinetobacter baumannii [11] = assay: Toxicity in Acinetobacter baumannii ATCC 17978 expressing mcr1 gene after 18 hrs by broth microdilution assay; format: organism-based
In short: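 Single-agent MIC per CLSI broth microdilution. Cells from a 4–6 h culture in cation-adjusted Mueller-Hinton broth adjusted to 5 ×10^5 CFU/mL. Compound (DMSO stock) added to 200 μM top concentration and twofold serially diluted six times, with an untreated control row. Plates sealed and incubated stationary at 37°C for 18 h before MIC read.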

Klebsiella pneumoniae [12] = assay: Potentiation of colistin-induced antimicrobial activity against colistin-resistant Klebsiella pneumoniae isolate C3 after 18 hrs by broth microdilution assay; format: functional, organism-based
In short: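 Colistin MIC was determined by adapted CLSI broth microdilution in CAMHB (5×10^5 CFU/mL inoculum), with adjuvant held at fixed levels of 5, 10, 15, 20, 30, 40, 50 or 60 μM. Adjuvant was dosed from DMSO stock while colistin was serially diluted. Plates were incubated stationary at 37°C for 18 h. Fold reduction was taken versus colistin alone.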

Klebsiella pneumoniae [13] = assay: Potentiation of colistin-induced antimicrobial activity against colistin-resistant Klebsiella pneumoniae isolate C3 assessed as fold reduction in colistin MIC at 30 uM after 18 hrs by broth microdilution assay; format: functional; in short: as §1
Acinetobacter baumannii [14] = assay: Potentiation of colistin-induced antimicrobial activity against colistin-resistant Acinetobacter baumannii isolate 3942 assessed as fold reduction in colistin MIC at 50 uM after 18 hrs by broth microdilution assay; format: functional; in short: as §1
Escherichia coli = assay: Potentiation of colistin-induced antimicrobial activity against Escherichia coli ATCC 25922 assessed as fold reduction in colistin MIC at 60 uM after 18 hrs by broth microdilution assay; format: functional; in short: as §2
Klebsiella pneumoniae [15] = assay: Potentiation of colistin-induced antimicrobial activity against Klebsiella pneumoniae ATCC BAA-2146 expressing NDM1 gene assessed as fold reduction in colistin MIC at 60 uM after 18 hrs by broth microdilution assay; format: functional; in short: as §2
Klebsiella pneumoniae [16] = assay: Potentiation of colistin-induced antimicrobial activity against colistin-resistant Klebsiella pneumoniae isolate C3 assessed as fold reduction in colistin MIC at 10 uM after 18 hrs by broth microdilution assay; format: functional; in short: as §1
Acinetobacter baumannii [17] = assay: Potentiation of colistin-induced antimicrobial activity against colistin-resistant Acinetobacter baumannii 4106 assessed as fold reduction in colistin MIC at 60 uM after 18 hrs by broth microdilution assay; format: functional; in short: as §3
Klebsiella pneumoniae [18] = assay: Potentiation of colistin-induced antimicrobial activity against colistin-resistant Klebsiella pneumoniae B9 assessed as fold reduction in colistin MIC at 60 uM after 18 hrs by broth microdilution assay; format: functional; in short: as §3
Klebsiella pneumoniae [19] = assay: Potentiation of colistin-induced antimicrobial activity against colistin-resistant Klebsiella pneumoniae isolate A5 assessed as fold reduction in colistin MIC at 60 uM after 18 hrs by broth microdilution assay; format: functional; in short: as §3
Acinetobacter baumannii [20] = assay: Potentiation of colistin-induced antimicrobial activity against colistin-resistant Acinetobacter baumannii isolate 3942 assessed as fold reduction in colistin MIC at 60 uM after 18 hrs by broth microdilution assay; format: functional; in short: as §3
Acinetobacter baumannii [21] = assay: Toxicity in colistin-resistant Acinetobacter baumannii isolate 3942 at 60 uM after 18 hrs by broth microdilution assay; format: organism-based
Klebsiella pneumoniae [22] = assay: Potentiation of colistin-induced antimicrobial activity against colistin-resistant Klebsiella pneumoniae isolate C3 assessed as fold reduction in colistin MIC at 60 uM after 18 hrs by broth microdilution assay; format: functional; in short: as §3

For `O=C(NCc1c[nH]c2ccccc12)c1cc(Br)c(Br)[nH]1`, the “fold change (FC)” value (Klebsiella pneumoniae [1]) was 1.5, the “fold change (FC)” value (Acinetobacter baumannii [2]) was 2 and the “fold change (FC)” value (Klebsiella pneumoniae [3]) was 256. The “fold change (FC)” value (Acinetobacter baumannii [4]) was 4, the hemolysis at 1 h, 100 µM [5] was under 1% and the “fold change (FC)” value (Acinetobacter baumannii [6]) was 256. For the same compound, the “fold change (FC)” value (Acinetobacter baumannii [7]) was 2048, the “fold change (FC)” value (Acinetobacter baumannii [8]) was 32 and the “fold change (FC)” value (Acinetobacter baumannii [9]) was 128. For the same compound, the “fold change (FC)” value (Acinetobacter baumannii [10]) was 1024, the MIC (Acinetobacter baumannii [11]) was over 200 µM and the Activity (Klebsiella pneumoniae [12]) was “Dose-dependent effect”. The “fold change (FC)” value (Klebsiella pneumoniae [13]) was 128, the “fold change (FC)” value (Acinetobacter baumannii [14]) was 512 and the “fold change (FC)” value (Escherichia coli) was 4. For the same compound, the “fold change (FC)” value (Klebsiella pneumoniae [15]) was 0, the “fold change (FC)” value (Klebsiella pneumoniae [16]) was 32 and the “fold change (FC)” value (Acinetobacter baumannii [17]) was 2048. For the same compound, the “fold change (FC)” value (Klebsiella pneumoniae [18]) was 2048, the “fold change (FC)” value (Klebsiella pneumoniae [19]) was 512 and the “fold change (FC)” value (Acinetobacter baumannii [20]) was 2048. The Activity (Acinetobacter baumannii [21]) was “Non-Toxic” and the “fold change (FC)” value (Klebsiella pneumoniae [22]) was 2048.
